The text below walks through data of ChEMBL document CHEMBL3596101, “The Mechanism of Ca(2+) Movement in the Involvement of Baicalein-Induced Cytotoxicity in ZR-75-1 Human Breast Cancer Cells” (J Nat Prod, 2015).

The subject of data set [1] is ZR-75-1. As to the kind of experiment: Increase in intracellular Ca2+ level in human ZR-75-1 cells at 40 uM by fura-2-AM dye-based spectrofluorophotometric analysis in presence of Ca2+ containing medium with Ca2+ chelator BAPTA-AM. The class given is functional, cell-based. Summed up: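 Fura-2-loaded ZR-75-1 cells treated with 5 μM BAPTA-AM, then 40 μM compound in Ca2+-containing medium (2 mM CaCl2, pH 7.4). Ratio fluorescence 340/380 nm excitation, 510 nm emission, 25 °C cuvette.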

The test system of data set [2] is ZR-75-1. Briefly: Inhibition of endoplasmic reticulum Ca2+ pump inhibitor BHQ-induced intracellular Ca2+ increase in human ZR-75-1 cells at 40 uM pretreated with compound followed by BHQ induction in presence of Ca2+ free medium. The class given is functional, cell-based. In short, it runs like this:
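ZR-75-1 cells loaded with 2 μM fura-2-AM for 30 min at 25 °C, then suspended in Ca2+-free medium (pH 7.4; 0.3 mM EGTA, 3 mM MgCl2). Stirred cuvette at 25 °C. Thapsigargin (1 μM) or BHQ (50 μM) given before or after 40 μM compound. Excitation 340/380 nm, emission 510 nm, read at 1 s intervals. [Ca2+]i calibrated with Triton X-100/CaCl2 then EGTA.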

In data set [3] the test system is ZR-75-1. As to the kind of experiment: Increase in intracellular Ca2+ level in human ZR-75-1 cells at 40 uM treated for 25 secs by fura-2-AM dye-based spectrofluorophotometric analysis in presence of Ca2+-free medium (reference value: 50 +/- 2 nM). It counts as functional. In short, it runs like this: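 Fura-2-loaded ZR-75-1 cells (0.5 million per 1 mL, stirred, 25 °C) in Ca2+-containing or Ca2+-free medium. Compound added at 25 s. 340/380 nm excitation, 510 nm emission at 1 s intervals, calibrated to nM. Concentration-response from baseline-subtracted area under curve (25–250 s) as % of 50 μM response in Ca2+ medium. EC50 from Hill fit. Three experiments.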

Data set [4] deals with ZR-75-1. Briefly: Induction of reactive oxygen species production in human ZR-75-1 cells at 40 uM after 24 hrs by DCFH-DA probe-based flow cytometric analysis (reference value: 3.623%). The class given is functional. In short, it runs like this: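 ZR-75-1 cells treated with 20–40 μM compound for 24 h, with 5 μM BAPTA-AM added first where indicated. Cells suspended at 1 × 10^6/mL, loaded with 10 μM DCFH-DA for 30 min at 37 °C. DCF read by flow cytometry (488 nm excitation, 530/30 nm filter, 10000 cells). % H2O2-positive (M1) after subtracting the baseline without probe. Three experiments.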
(In general: In flow cytometry, cells or beads pass a laser one at a time.)

Data set [5] concerns ZR-75-1. Briefly: Increase in intracellular Ca2+ level in human ZR-75-1 cells at 40 uM treated for 60 secs post PLC inhibitor U73122 addition by fura-2-AM dye-based spectrofluorophotometric analysis in presence of Ca2+ free medium. The class given is functional, cell-based. In short, it runs like this:
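Performed in Ca2+-free medium with fura-2-loaded ZR-75-1 cells. Response expressed relative to 40 μM compound alone (100%). Three experiments.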

The nature of data set [6]: Cytotoxicity against human ZR-75-1 cells assessed as cell viability at 50 uM measured 20 mins post intracellular Ca2+ level detection by trypan blue exclusion assay relative to control. Conditions: read-out: Activity. The class given is cell-based. In short, it runs like this:
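Fura-2-loaded ZR-75-1 cells were held in the fluorescence cuvette with 50 μM compound. Viability was scored by trypan blue exclusion after 20 min of fluorescence recording.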

Activity calls are given as the source filed them. The calls are words filed in the database; no cut-off is given here.

Take `O=c1cc(-c2ccccc2)oc2cc(O)c(O)c(O)c12` [BAICALEIN]: the result with ZR-75-1 [1] and in the data set on ZR-75-1 [5] was inactive. For the same molecule, the inhibition result with ZR-75-1 [2] was “Active”. For the same molecule, the Activity in the data set with ZR-75-1 [3] amounted to 103 nM; in the data set with ZR-75-1 [4], 43.227%. The viability at 20 min, 50 µM in data set [6] amounted to 95%.
